# From ChEMBL document CHEMBL4325878, “SAR of a new antischistosomal urea carboxylic acid” (Bioorg Med Chem Lett, 2018)
# Active and inactive are the calls of the source. No cut-off for these calls is given here.
# Experiments:
# Schistosoma mansoni [1] = test: Antischistosomal activity against Schistosoma mansoni cercariae infected in NMRI mouse assessed as worm burden reduction at 100 mg/kg, po administered as single dose on day 49 of post infection and measured on day 21 of post treatment relative to control; type: functional; set-up: scale not given: the % may be the effect or the level left
# Method in brief: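 Single 100 mg/kg oral dose given to S. mansoni-infected mice; in vivo activity read as worm burden reduction versus an untreated control group, with statistical comparison to control.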
# Schistosoma mansoni [2] = test: Antischistosomal activity against adult stage of Schistosoma mansoni cercariae at 10 uM after 72 hrs by microscopic analysis; type: functional, organism-based
# Method in brief: (§1)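 Newly transformed schistosomula and cultured adult S. mansoni were exposed in vitro to compound at 10 μM.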
# Schistosoma mansoni [3] = test: Antischistosomal activity against newly transformed Schistosoma mansoni cercariae at 10 uM after 72 hrs by microscopic analysis; type: functional, organism-based; method in brief: as §1
# [4] = Kinetic solubility of compound in 0.01 M HCL at 10 mg/ml at pH 2 by nephelometry; type: physicochemical; conditions: read-out: Kinetic_solubility
# Method in brief: (§2)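 DMSO solutions of compound spiked into pH 6.5 phosphate buffer or 0.01 M HCl (approx. pH 2.0); nephelometry read-out, reported as a solubility concentration range.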
# [5] = Intrinsic clearance in mouse liver microsomes assessed per mg protein after 60 mins in presence of NADPH; type: ADME, Microsome; conditions: 1 h
# Method in brief: (§3)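 In vitro intrinsic clearance determined in human and in mouse liver microsomes. Control incubations run without NADPH co-factor; parameters were not derived where compound was lost in those co-factor-free controls.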
# [6] = Intrinsic clearance in human liver microsomes assessed per mg protein after 60 mins in presence of NADPH; type: ADME, Microsome; conditions: 1 h; method in brief: as §3
# L6 = test: Cytotoxicity against rat L6 cells up to 200 uM; type: cell-based
# Method in brief: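 Growth inhibition of rat L6 myoblasts was used as the host-cell cytotoxicity measure, testing compound at concentrations up to 200 μM.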
# [7] = Kinetic solubility of compound in pH 6.5 phosphate buffer at 10 mg/ml by nephelometry; type: physicochemical; conditions: read-out: Kinetic_solubility; method in brief: as §2
# Schistosoma mansoni [8] = test: Antischistosomal activity against adult stage of Schistosoma mansoni infected in NMRI nude mouse administered as single oral dose on day 49 of post infection; type: functional; conditions: 1176 h
# Schistosoma mansoni [9] = test: Antischistosomal activity against adult stage of Schistosoma mansoni cercariae after 72 hrs by microscopic analysis; type: functional
Structure (SMILES),Activity (Schistosoma mansoni [1]) [%],Activity (Schistosoma mansoni [2]),Activity (Schistosoma mansoni [3]),solubility kinetic [4] [µg/mL],microsomal intrinsic clearance [5] [µL/min],microsomal intrinsic clearance [6] [µL/min],Activity (L6),solubility kinetic [7] [µg/mL],ED50 (Schistosoma mansoni [8]) [mg/kg],LC50 (Schistosoma mansoni [9]) [nM]
O=C(Nc1ccc(F)c(C(F)(F)F)c1)NC1(C(=O)O)CC1,4,inactive,inactive,> 100,< 7,< 7,Non-Toxic,> 100,,
CCOC(=O)C(C)(C)NC(=O)Nc1ccc(F)c(C(F)(F)F)c1,70,inactive,inactive,3.1 to 6.3,,,Non-Toxic,3.1 to 6.3,,
CC(C)(CC(=O)Nc1ccc(F)c(C(F)(F)F)c1)C(=O)O,42,inactive,inactive,25 to 50,< 7,< 7,Non-Toxic,25 to 50,,
CC(C)(NC(=O)Nc1ccccc1)C(=O)O,20,inactive,inactive,> 100,< 7,< 7,Non-Toxic,50 to 100,,
O=C(O)CNC(=O)Nc1ccc(F)c(C(F)(F)F)c1,49,inactive,inactive,> 100,< 7,< 7,Non-Toxic,> 100,,
CC1(C)NC(=O)N(c2ccc(F)c(C(F)(F)F)c2)C1=O,,,,,,,,,172,
O=C(C1CCCCC1)N1CC(=O)N2CCc3ccccc3C2C1 (stereo not given) [PRAZIQUANTEL],15,,,,,,,,,77
CC(C)(C(=O)O)N1Cc2cc(F)c(C(F)(F)F)cc2NC1=O,0,inactive,inactive,50 to 100,< 7,< 7,Non-Toxic,> 100,,
CC(C)(NC(=O)Nc1ccc(F)c(C(F)(F)F)c1)C(=O)O,,inactive,inactive,25 to 50,< 7,< 7,,> 100,,
O=C(Nc1ccc(F)c(C(F)(F)F)c1)NC1(C(=O)O)CCC1,21,inactive,inactive,50 to 100,< 7,7,Non-Toxic,> 100,,
CC(C)(C(=O)O)n1c(=O)[nH]c2cc(C(F)(F)F)c(F)cc21,0,inactive,inactive,50 to 100,< 7,< 7,Non-Toxic,> 100,,
CC(C)(NC(=O)Cc1ccc(F)c(C(F)(F)F)c1)C(=O)O,0,inactive,inactive,50 to 100,< 7,< 7,Non-Toxic,25 to 50,,
CC(C)(C(=O)O)N1CCCN(c2ccc(F)c(C(F)(F)F)c2)C1=O,14,inactive,inactive,> 100,< 7,< 7,Non-Toxic,> 100,,
CC(C)(NC(=O)Nc1ccc(F)c(C(F)(F)F)c1)C(N)=O,38,inactive,inactive,50 to 100,18,19,Non-Toxic,50 to 100,,
